The IC50 is the concentration that gives 50% inhibition. Broadly, the inhibition is the change of the read-out against control, counted positive when it falls.

From ChEMBL document CHEMBL5678798 (Clin Cancer Res, 2009) come the findings set out here.

In one experiment the test system is KMS-12-BM. The experiment in a line: Antiproliferative activity against human KMS-12-BM cells assessed as reduction in cell viability after 72 hrs by CellTiter-Glo assay. The experiment is classed as functional, cell-based. In short, it runs like this:
(§1)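 Cells seeded in 96-well plates, left overnight at 37°C, then exposed to a range of test concentrations for 72 h. Viability read by CellTiter-Glo luminescence; IC50 from four-parameter curve fit. Lines kept at 37°C, 5% CO2, in recommended growth medium.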

Experiment [1] is described as follows: Antiproliferative activity against human RDES cells assessed as reduction in cell viability after 72 hrs by CellTiter-Glo assay. The format is functional, cell-based. The note with it: RD-ES. The gist of the method:
as §1
(ATP-based viability assays read luminescence as a measure of living cells.)

The next experiment has as its system HeLa. The experiment in a line: Antiproliferative activity against human HeLa cells assessed as reduction in cell viability after 72 hrs by CellTiter-Glo assay. The experiment is classed as functional, cell-based. The gist of the method: as §1
The subject of another experiment is MCF7. The experiment in a line: Induction of cell cycle arrest in human MCF7 cells assessed as cells accumulation at G2 phase at 1 umol/L incubated for 48 hrs by propidium iodide staining based flow cytometric analysis (reference value: 17%). The experiment is classed as functional. The note with it: dose 1 µmol/L, at 1 µM. The gist of the method:
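COLO 205, MCF-7 or NCI-H929 cells seeded in 96-well plates overnight at 37°C, then exposed to DMSO or increasing compound concentrations for 24 or 48 h. Fixed and stained with propidium iodide (Vindelov method), then analysed by flow cytometry for sub-G1, G1, S and G2-M fractions. Experiment repeated twice.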

A short description of experiment [2]: Antitumor activity against mouse NIH-3T3/LISN cells implanted in nu/nu CD-1 mouse assessed as reduction in tumor growth at 30 mg/kg, po for 21 days relative to control. The note with it: 504 h, time 21 day, read-out: TGI. The format is functional. In short, it runs like this:
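Exponentially growing cells implanted s.c. in the right flank of 8–10-wk-old female athymic nu/nu CD-1 mice. At 150–200 mm3, block-randomized by tumor size into groups of eight. Oral dosing once or twice daily for 21 d; vehicle 20% sulfobutylether-β-cyclodextrin, pH 3.5. Calipers twice weekly; volume = length×width²/2. Growth inhibition = 100×[1 − treated growth/vehicle growth].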

Another experiment has as its system COLO 205. Description: In vivo inhibition of IGF1R in human COLO 205 cells xenografted in IGF1-stimulated po dosed nu/nu CD-1 mouse assessed as reduction in IGF1R phosphorylation pretreated for 4 hrs followed by IGF1 stimulation and measured after 15 min by radioimmunoprecipitation assay. The format is functional, organism-based. The note with it: dose 1-60 mg/kg, time 4.17 hrs, in the assay text read “measured after 10 min” for “measured after 15 min”. The gist of the method:
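Female nu/nu CD-1 mice, three per group, bearing ~500 mm3 tumors, given one oral dose of compound or vehicle. At 4 h, 10 µg hIGF-I i.v. via tail vein; saline controls. Tumor and blood taken 10 min later. Tumor lysates in RIPA captured on anti-IGF-IR plates and probed with europium anti-phosphotyrosine. Phospho/total IGF-IR expressed as % of ligand-stimulated control. Blood levels by LC-MS/MS.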
(Xenograft models place foreign cells or tissue in a host animal.)

Experiment [3] can be described thus: In vivo inhibition of IGF1R in mouse NIH-3T3/LISN cells xenografted in IGF1-stimulated nu/nu CD-1 mouse assessed as reduction in IGF1R phosphorylation at 3 umol/L blood compound concentration pretreated for 1 to 72 hrs followed by IGF1 stimulation and measured after 10 min by […] relative to control. The experiment is classed as functional. The note with it: dose 3 µmol/L; time 60-4330 min; at 3 µM.

A further experiment concerns the target Activin receptor type-2B (Homo sapiens, UniProt Q13705). The experiment in a line: Inhibition of ActRIIB (unknown origin).
Experiment [4] deals with Inhibitor of nuclear factor kappa-B kinase subunit beta (Homo sapiens, UniProt O14920). Description: Inhibition of IKK2 (unknown origin).
Inhibitor of nuclear factor kappa-B kinase subunit beta, sequence (O14920 whole entry): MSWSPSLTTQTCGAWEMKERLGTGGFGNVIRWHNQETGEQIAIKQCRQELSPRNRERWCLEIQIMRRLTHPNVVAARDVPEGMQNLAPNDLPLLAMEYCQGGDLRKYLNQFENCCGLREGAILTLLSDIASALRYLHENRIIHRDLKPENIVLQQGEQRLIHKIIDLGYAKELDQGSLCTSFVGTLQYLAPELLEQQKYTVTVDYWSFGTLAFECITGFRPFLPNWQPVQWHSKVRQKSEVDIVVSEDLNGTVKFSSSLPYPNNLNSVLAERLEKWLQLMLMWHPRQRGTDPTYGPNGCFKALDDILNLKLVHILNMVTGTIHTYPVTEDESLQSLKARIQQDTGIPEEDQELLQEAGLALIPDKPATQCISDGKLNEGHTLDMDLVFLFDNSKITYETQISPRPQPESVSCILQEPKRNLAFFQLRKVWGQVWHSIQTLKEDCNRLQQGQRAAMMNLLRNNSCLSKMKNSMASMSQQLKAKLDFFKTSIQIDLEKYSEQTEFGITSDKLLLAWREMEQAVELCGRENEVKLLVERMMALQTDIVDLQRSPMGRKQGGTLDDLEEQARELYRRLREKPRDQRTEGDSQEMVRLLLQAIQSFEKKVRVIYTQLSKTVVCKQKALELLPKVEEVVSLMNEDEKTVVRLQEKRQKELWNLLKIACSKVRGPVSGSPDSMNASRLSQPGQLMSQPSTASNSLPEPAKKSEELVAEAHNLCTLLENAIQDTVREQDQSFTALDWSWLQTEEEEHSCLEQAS
Experiment [5] has as its target Dual specificity protein kinase CLK2 (Homo sapiens) (UniProt P49760). Description: Inhibition of N-terminal GST-tagged recombinant human CLK2 (138 to end residues) expressed in baculovirus infected Sf21 cells at 0.3 uM by filter binding assay relative to control. The gist of the method: (§2)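 Outsourced single-concentration screen in a commercial panel of 233 protein kinases, run as radiometric filter-binding activity assays. Test agent was tested at 0.3 or 3 µmol/L, as given in each line, from a 10 mmol/L DMSO stock. Activity is expressed as percent inhibition relative to control.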

In experiment [6] the target is Serine/threonine-protein kinase PLK1 (Homo sapiens) (UniProt P53350). Description: Inhibition of N-terminal 6His-tagged recombinant human Plk1 expressed in baculovirus infected Sf21 cells at 0.3 uM by filter binding assay relative to control. The gist of the method: as §2
Serine/threonine-protein kinase PLK1 (Homo sapiens), sequence (P53350 whole entry): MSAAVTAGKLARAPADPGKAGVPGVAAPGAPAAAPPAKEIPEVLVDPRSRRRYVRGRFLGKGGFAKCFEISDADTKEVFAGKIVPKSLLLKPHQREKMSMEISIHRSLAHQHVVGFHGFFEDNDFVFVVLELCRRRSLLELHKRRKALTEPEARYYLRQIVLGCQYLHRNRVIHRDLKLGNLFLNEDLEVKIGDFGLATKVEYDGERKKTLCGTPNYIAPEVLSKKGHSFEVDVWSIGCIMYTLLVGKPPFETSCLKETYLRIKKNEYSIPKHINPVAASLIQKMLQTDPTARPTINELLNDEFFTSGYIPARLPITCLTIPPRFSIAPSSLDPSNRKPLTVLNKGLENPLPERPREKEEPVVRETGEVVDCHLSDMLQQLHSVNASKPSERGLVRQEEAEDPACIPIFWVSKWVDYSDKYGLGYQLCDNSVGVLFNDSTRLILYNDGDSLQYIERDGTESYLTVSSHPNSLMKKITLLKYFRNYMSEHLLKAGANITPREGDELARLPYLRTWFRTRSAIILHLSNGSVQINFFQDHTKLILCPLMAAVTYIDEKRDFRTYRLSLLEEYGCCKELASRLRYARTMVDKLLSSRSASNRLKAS
The target of experiment [7] is BDNF/NT-3 growth factors receptor (Homo sapiens) (UniProt Q16620). Description: Inhibition of N-terminal His6 tagged recombinant human TrkB (455 to end residues) expressed in baculovirus infected Sf21 cells at 0.3 uM by filter binding assay relative to control. The gist of the method:
as §2

The target in experiment [8] is Dual specificity tyrosine-phosphorylation-regulated kinase 2 (Homo sapiens) (UniProt Q92630). The experiment in a line: Inhibition of 6His-tagged recombinant full-length human DYRK2 expressed in baculovirus infected Sf21 cells at 3 uM by filter binding assay relative to control. In short, it runs like this: (§3)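 KinaseProfiler panel of 233 kinases: radiometric filter-binding activity assays with compound at 0.3 or 3 µmol/L. Read-out is percent inhibition.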

Experiment [9] addresses Homeodomain-interacting protein kinase 2 (Homo sapiens) (UniProt Q9H2X6). Description: Inhibition of N-terminal His6-tagged recombinant human HIPK2 (165 to 564 residues) expressed in baculovirus infected Sf21 cells at 3 uM by filter binding assay relative to control.
Experiment [10] addresses LIM domain kinase 1 (Homo sapiens) (UniProt P53667). Description: Inhibition of N-terminal 6His-tagged recombinant human LIMK1 (285 to 638 residues) expressed in baculovirus infected Sf21 cells at 3 uM by filter binding assay relative to control. In short, it runs like this: as §2
Experiment [11] deals with FKBP12A/mTOR (Homo sapiens) (UniProt P62942+P42345). The experiment in a line: Inhibition of human mTOR/FKBP12 at 3 uM by filter binding assay relative to control. The format is protein-complex assay.
FKBP12A/mTOR (Homo sapiens), sequence (P62942 2-108 limits assumed, other chains not shown): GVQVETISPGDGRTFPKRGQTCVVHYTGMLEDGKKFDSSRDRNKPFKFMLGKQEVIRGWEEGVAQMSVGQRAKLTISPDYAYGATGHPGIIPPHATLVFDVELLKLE
Experiment [12] deals with Serine/threonine-protein kinase Nek3 (Homo sapiens) (UniProt P51956). Description: Inhibition of N-terminal 6His-tagged recombinant full length human NEK3 expressed in baculovirus infected Sf21 cells at 3 uM by filter binding assay relative to control. The gist of the method:
as §3

Experiment [13] has as its target Serine/threonine-protein kinase pim-1 (Homo sapiens) (UniProt P11309). Description: Inhibition of N-terminal GST-tagged recombinant human full-length Pim-1 expressed in Escherichia coli cells at 3 uM by filter binding assay relative to control. In short, it runs like this:
as §2

For experiment [14], the target named is Proto-oncogene tyrosine-protein kinase receptor Ret (Homo sapiens) (UniProt P07949). The experiment in a line: Inhibition of N-Terminal GST-tagged recombinant human Ret (658 to end residues) expressed in baculovirus infected Sf21 cells at 3 uM by filter binding assay relative to control. In short, it runs like this: as §3
Proto-oncogene tyrosine-protein kinase receptor Ret (Homo sapiens), sequence (P07949 whole entry): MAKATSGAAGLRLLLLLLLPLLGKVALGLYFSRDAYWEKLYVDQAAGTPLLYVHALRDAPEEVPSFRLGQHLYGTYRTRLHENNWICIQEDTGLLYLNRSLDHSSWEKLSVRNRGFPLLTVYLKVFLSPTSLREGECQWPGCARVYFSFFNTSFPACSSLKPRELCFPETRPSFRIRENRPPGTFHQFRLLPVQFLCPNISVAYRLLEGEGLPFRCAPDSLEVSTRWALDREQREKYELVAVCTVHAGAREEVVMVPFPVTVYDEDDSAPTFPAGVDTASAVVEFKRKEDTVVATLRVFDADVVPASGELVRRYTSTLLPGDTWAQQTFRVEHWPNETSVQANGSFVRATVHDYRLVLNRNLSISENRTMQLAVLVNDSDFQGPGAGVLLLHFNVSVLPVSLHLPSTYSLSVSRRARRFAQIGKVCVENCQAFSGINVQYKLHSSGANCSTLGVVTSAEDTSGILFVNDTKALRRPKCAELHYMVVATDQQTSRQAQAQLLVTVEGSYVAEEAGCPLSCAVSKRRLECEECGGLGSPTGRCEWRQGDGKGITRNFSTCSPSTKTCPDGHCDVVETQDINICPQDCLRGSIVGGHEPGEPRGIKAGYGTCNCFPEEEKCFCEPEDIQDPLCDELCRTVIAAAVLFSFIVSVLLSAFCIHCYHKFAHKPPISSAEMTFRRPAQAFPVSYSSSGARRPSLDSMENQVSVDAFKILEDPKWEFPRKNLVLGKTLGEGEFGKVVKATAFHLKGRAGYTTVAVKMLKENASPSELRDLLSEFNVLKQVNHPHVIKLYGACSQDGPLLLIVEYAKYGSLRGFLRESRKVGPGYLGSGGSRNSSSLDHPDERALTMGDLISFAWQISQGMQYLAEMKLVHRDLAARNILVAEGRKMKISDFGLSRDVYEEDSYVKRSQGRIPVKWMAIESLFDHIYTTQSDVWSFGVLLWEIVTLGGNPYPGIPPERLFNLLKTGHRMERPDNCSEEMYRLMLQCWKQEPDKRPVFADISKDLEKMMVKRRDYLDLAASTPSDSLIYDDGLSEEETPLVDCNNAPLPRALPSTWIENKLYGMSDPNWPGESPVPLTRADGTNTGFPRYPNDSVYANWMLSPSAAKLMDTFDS
Experiment [15] deals with Testis-specific serine/threonine-protein kinase 1 (Homo sapiens) (UniProt Q9BXA7). Description: Inhibition of 6His-tagged recombinant human full length TSSK1 expressed in baculovirus infected Sf21 cells at 3 uM by filter binding assay relative to control. The gist of the method:
as §3

Experiment [16] addresses Casein kinase I isoform gamma-3 (Homo sapiens, UniProt Q9Y6M4). Description: Inhibition of N-terminal 6His-tagged recombinant human CK1gamma3 (1 to 330 residues) expressed in baculovirus infected Sf21 cells by filter binding assay.

Serine/threonine-protein kinase Nek3 (Homo sapiens), sequence (P51956 whole entry): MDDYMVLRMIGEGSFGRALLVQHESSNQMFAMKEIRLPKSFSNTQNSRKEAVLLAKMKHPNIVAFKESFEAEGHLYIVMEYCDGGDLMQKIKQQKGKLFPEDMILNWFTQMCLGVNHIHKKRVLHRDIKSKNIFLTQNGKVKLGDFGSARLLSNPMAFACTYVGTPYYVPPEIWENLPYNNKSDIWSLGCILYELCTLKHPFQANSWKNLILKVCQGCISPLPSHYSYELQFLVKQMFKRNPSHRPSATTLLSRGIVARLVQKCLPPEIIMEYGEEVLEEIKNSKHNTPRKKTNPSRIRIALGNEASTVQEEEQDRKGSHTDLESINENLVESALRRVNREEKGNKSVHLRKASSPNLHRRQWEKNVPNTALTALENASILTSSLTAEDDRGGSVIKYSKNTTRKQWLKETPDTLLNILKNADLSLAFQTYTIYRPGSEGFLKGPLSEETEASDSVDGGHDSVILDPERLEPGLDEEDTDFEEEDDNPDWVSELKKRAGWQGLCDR
Dual specificity protein kinase CLK2 (Homo sapiens), sequence (P49760 whole entry, looked up): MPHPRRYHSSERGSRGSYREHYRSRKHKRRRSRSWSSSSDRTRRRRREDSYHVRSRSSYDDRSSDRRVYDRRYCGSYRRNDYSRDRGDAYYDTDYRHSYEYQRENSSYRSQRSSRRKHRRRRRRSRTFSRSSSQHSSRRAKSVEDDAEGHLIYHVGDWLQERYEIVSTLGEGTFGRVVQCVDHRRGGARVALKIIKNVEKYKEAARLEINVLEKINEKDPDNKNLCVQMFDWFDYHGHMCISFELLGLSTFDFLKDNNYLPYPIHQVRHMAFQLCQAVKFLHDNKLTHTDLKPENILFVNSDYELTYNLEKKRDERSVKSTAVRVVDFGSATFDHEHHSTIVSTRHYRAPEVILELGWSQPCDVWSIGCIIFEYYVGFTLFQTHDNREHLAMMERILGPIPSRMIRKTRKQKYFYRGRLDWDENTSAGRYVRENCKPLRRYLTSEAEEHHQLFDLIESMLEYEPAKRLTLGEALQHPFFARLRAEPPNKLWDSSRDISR
Casein kinase I isoform gamma-3, sequence (Q9Y6M4 whole entry, the tested form may be a part, canonical isoform): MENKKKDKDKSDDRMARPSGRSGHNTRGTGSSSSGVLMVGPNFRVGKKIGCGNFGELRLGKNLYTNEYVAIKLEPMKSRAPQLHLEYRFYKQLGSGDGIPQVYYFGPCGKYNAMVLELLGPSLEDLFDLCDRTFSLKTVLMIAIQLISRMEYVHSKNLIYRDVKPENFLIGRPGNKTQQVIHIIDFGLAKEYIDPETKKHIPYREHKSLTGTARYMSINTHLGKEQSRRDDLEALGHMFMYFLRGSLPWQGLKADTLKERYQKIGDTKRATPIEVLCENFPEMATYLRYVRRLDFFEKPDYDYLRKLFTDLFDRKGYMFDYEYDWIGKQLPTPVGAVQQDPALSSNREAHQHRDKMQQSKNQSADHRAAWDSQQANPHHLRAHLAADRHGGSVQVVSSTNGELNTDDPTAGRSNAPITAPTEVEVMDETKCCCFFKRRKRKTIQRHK
BDNF/NT-3 growth factors receptor (Homo sapiens), sequence (Q16620 32-822 limits assumed): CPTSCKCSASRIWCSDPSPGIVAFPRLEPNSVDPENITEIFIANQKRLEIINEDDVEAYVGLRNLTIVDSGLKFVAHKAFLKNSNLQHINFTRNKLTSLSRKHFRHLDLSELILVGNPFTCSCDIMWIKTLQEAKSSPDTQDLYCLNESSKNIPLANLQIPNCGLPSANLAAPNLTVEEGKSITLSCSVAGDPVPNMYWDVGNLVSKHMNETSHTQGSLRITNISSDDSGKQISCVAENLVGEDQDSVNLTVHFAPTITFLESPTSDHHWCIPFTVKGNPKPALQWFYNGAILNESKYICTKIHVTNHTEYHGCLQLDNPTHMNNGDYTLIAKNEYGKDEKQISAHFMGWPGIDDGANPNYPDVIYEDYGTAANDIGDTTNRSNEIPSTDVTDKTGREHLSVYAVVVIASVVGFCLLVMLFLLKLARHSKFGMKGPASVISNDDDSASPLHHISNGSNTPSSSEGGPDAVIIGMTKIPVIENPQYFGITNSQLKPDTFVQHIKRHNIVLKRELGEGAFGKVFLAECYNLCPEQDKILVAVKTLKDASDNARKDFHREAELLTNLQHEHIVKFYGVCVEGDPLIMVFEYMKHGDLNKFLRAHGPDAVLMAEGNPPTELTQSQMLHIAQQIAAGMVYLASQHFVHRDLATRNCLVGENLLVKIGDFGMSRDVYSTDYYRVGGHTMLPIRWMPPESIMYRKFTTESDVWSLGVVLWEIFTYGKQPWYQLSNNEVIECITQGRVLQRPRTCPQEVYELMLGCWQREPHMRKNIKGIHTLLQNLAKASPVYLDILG

For `CCc1cc(Nc2nccc(-c3c(-c4ccc(OC)c(C(=O)Nc5c(F)cccc5F)c4)nc4ccccn34)n2)c(OC)cc1N1CCC(N2CCN(S(C)(=O)=O)CC2)CC1`, the IC50 in the experiment on KMS-12-BM is 0.113 µM; in experiment [1] it was 0.062 µM; in the experiment with HeLa, over 20 µM; on Activin receptor type-2B, over 10 µM; in experiment [4], 13 µM; in [16], over 10 µM. Also, in the experiment on MCF7, the Activity came to 11%. In addition, the inhibition in vivo at 30 mg/kg in experiment [2] is 56%. Moreover, the inhibition result with COLO 205 is “Dose-Dependent Effect”; in experiment [5], 0%; in experiment [6], -8%; in [7] it was 4%; in [8], -8%; in [9] it was 4%. Also, the inhibition amounted to 18% in experiment [10]; 4% in [11]; 16% in experiment [12]; 25% in experiment [13]; 52% in [14]; 11% in experiment [15]. Also, the “inhibition (INH)” value in experiment [3] was over 90%.
